Results published in ChEMBL document CHEMBL3877303 (J Med Chem, 2017).
pIC50: −log10 of the molar value. Active and inactive are the calls of the source. The rule behind the calls is not given here.

How the values were obtained:
[1] = molecular target: Platelet-derived growth factor receptor beta (Homo sapiens, UniProt P09619); experiment: Inhibition of Tel-fused PDGFR-beta (unknown origin) expressed in BAF3 cells assessed as growth inhibition measured after 72 hrs by CellTiter-Glo or CCK8 assay; assay type: cell-based
How it was run: (§1)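 BaF3 lines were made by retroviral transduction with kinase-fusion MSCV vectors packaged in HEK293T cells. Cells were selected with puromycin for 48 h, then selected again without IL-3 so growth depends on the introduced kinase. […] They were seeded at 1 to 2.5×10^4 cells/mL with compound dilutions and incubated 72 h. Viability was read by CellTiter-Glo luminescence or CCK-8 absorbance (450/655 nm), normalized to DMSO control; GI50 was curve-fitted from triplicate tests.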

[2] = molecular target: T1, Mast/stem cell growth factor receptor Kit (Homo sapiens, UniProt P10721); experiment: Inhibition of recombinant C-terminal polyhistidine-tagged human c-KIT expressed in mammalian expression system using Tyr 06 peptide as substrate measured after 1hr by FRET based Z'Lyte assay
GIST882 = experiment: Induction of apoptosis in human GIST882 cells assessed as cleavage of PARP at 0.1 to 3 uM by Western blot analysis; assay type: functional, cell-based
How it was run: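 Cells were treated with DMSO or serially diluted compound for the indicated periods. They were washed in ice-cold PBS and lysed in RIPA buffer with protease/phosphatase inhibitors, and protein was quantified by BCA. Lysates were resolved by SDS-PAGE, transferred to PVDF and blocked in 5% milk/TBST. Blots were probed for PARP and caspase-3, with β-actin as loading control, and detected by ECL.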

[3] = Cmax in Sprague-Dawley rat at 10 mg/kg, po; assay type: ADME, organism-based; design: dose 10 mg/kg, route oral; settings: in vivo
How it was run: (§2)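 Male Sprague-Dawley rats aged six to eight weeks were fasted overnight and then dosed iv or orally. Blood (~0.2 mL) was drawn from the jugular vein into heparin and kept on ice. Sampling was at 1 min to 8 h for iv and 5 min to 24 h for oral. Plasma was separated by centrifugation at 2-8 °C and stored at -80 °C until analysis.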

[4] = Cell cycle arrest in human GISTT1 cells assessed as accumulation at G0/G1 phase at 0.3 uM after 24 hrs by propidium iodide/RNase staining based flow cytometry; assay type: functional
How it was run: (§3)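 Cells were exposed to serially diluted compound, then fixed in cold 70% ethanol overnight at -20 °C. They were stained with PI/RNase buffer for DNA-content cell-cycle analysis.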

[5] = Half life in Sprague-Dawley rat at 10 mg/kg, po; assay type: ADME, organism-based; settings: in vivo; how it was run: as §2
[6] = molecular target: Macrophage colony-stimulating factor 1 receptor (Homo sapiens, UniProt P07333); experiment: Inhibition of recombinant His-tagged human CSF1R cytoplasmic domain expressed in baculovirus expression system measured after 1 hr by FRET based Z'Lyte assay
How it was run: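 Z'-LYTE FRET biochemical kinase assay run by Invitrogen on selected kinases identified from binding profiling; IC50 from dose-response.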

[7] = Anticancer activity against human GISTT1 cells xenografted in nu/nu mouse assessed as tumor weight at 25 mg/kg, po administered daily via oral gavage measured 21 days post compound treatment (reference value: 2.86 g)
[8] = molecular target: T1, Mast/stem cell growth factor receptor Kit; experiment: Inhibition of c-KIT autophosphorylation at Y823 in human GISTT1 cells at 0.03 to 10 uM measured after 2 hrs by immunoblotting; assay type: cell-based
How it was run: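 After an ice-cold PBS wash, cells were lysed in RIPA buffer (50 mM Tris pH 8.0) with protease and phosphatase inhibitors, and protein was quantified by BCA. Lysates were run on SDS-PAGE, transferred to PVDF and blocked in 5% milk/TBST. Phospho- and total proteins were probed by immunoblot with ECL detection; β-actin served as loading control.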

[9] = Cell cycle arrest in human MEG01 cells assessed as accumulation at G0/G1 phase at 0.3 uM after 24 hrs by propidium iodide/RNase staining based flow cytometry; assay type: functional; settings: MEG-01; how it was run: as §3
[10] = Anticancer activity against human K562 cells xenografted in nu/nu mouse assessed as tumor weight at 50 mg/kg administered via oral gavage measured after 28 days (reference value: 6.75 g); assay type: functional
How it was run: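 Female nu/nu mice received ten million K562 cells subcutaneously in the right flank, in PBS mixed 1:1 with Matrigel. Daily oral gavage began at 200-400 mm³ tumor size, with 4 or 5 mice per group. Dosing was 25, 50 or 100 mg/kg/d or vehicle (0.5% methylcellulose/0.4% Tween80) for 28 days. Body weight and tumor size were normalized to initial values, and final tumor weight was recorded. Data are mean ± SEM.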

[11] = AUC (0 to t) in Sprague-Dawley rat at 1 mg/kg, iv; assay type: ADME, organism-based; settings: in vivo; how it was run: as §2
BaF3 = experiment: Inhibition of BCR/ABL p210 fusion protein F317L mutant (unknown origin) expressed in BAF3 cells assessed as growth inhibition measured after 72 hrs by CellTiter-Glo or CCK8 assay; assay type: cell-based; settings: Homo sapiens; how it was run: as §1

T1 sequence (P10721 whole entry): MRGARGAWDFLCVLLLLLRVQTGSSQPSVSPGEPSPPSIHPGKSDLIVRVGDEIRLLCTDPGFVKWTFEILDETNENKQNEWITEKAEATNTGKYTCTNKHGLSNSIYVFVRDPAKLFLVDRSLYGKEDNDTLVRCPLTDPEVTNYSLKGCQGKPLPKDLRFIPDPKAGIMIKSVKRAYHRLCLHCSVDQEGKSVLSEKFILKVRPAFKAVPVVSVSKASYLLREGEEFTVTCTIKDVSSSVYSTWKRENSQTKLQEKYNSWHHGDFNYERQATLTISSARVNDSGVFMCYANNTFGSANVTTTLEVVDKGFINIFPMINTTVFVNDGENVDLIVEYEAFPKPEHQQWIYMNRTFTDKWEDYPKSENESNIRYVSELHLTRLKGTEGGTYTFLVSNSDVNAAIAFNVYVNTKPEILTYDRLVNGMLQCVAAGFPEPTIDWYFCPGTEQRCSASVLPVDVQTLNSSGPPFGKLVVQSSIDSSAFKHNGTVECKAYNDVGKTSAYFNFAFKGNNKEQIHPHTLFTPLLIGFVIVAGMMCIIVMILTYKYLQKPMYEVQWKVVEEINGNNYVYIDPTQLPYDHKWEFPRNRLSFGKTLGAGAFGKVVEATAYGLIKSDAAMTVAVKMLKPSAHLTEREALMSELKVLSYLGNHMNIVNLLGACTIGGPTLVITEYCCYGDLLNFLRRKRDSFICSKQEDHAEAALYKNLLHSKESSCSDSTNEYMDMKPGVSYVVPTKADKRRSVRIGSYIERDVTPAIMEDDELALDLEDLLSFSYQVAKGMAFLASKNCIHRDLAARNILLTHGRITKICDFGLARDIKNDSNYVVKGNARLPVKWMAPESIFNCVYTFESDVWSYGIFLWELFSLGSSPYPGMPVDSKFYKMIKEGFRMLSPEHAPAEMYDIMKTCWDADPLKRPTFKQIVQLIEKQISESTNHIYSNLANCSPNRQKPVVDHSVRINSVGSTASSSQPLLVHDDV
Macrophage colony-stimulating factor 1 receptor, sequence (P07333 whole entry, the tested form may be a part): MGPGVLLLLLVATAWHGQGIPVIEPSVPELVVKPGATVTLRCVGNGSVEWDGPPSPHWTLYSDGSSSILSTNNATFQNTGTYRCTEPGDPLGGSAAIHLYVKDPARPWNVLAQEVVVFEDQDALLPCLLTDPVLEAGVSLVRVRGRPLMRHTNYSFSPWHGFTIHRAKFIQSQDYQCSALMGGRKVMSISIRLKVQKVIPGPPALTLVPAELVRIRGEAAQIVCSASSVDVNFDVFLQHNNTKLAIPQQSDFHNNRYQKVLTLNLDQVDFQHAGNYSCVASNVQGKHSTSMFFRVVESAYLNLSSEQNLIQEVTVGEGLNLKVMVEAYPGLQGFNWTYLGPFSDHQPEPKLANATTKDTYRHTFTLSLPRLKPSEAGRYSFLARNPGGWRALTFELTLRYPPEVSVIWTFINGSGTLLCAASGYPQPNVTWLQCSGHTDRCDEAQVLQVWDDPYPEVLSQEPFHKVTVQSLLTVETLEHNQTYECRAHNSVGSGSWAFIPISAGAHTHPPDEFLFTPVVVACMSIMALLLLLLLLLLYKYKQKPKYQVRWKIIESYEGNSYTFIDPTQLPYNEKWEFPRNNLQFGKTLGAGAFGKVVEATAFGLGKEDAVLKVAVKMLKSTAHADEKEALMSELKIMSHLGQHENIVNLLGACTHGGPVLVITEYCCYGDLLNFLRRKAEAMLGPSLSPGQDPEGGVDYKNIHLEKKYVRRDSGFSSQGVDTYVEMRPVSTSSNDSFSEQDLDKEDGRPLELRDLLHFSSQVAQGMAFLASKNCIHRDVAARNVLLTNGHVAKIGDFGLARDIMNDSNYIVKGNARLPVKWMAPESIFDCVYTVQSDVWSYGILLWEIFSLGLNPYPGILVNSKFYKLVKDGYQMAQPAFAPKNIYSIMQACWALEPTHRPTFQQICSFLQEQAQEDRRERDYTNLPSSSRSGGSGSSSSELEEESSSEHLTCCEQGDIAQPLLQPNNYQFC
Platelet-derived growth factor receptor beta, sequence (P09619 whole entry, the tested form may be a part): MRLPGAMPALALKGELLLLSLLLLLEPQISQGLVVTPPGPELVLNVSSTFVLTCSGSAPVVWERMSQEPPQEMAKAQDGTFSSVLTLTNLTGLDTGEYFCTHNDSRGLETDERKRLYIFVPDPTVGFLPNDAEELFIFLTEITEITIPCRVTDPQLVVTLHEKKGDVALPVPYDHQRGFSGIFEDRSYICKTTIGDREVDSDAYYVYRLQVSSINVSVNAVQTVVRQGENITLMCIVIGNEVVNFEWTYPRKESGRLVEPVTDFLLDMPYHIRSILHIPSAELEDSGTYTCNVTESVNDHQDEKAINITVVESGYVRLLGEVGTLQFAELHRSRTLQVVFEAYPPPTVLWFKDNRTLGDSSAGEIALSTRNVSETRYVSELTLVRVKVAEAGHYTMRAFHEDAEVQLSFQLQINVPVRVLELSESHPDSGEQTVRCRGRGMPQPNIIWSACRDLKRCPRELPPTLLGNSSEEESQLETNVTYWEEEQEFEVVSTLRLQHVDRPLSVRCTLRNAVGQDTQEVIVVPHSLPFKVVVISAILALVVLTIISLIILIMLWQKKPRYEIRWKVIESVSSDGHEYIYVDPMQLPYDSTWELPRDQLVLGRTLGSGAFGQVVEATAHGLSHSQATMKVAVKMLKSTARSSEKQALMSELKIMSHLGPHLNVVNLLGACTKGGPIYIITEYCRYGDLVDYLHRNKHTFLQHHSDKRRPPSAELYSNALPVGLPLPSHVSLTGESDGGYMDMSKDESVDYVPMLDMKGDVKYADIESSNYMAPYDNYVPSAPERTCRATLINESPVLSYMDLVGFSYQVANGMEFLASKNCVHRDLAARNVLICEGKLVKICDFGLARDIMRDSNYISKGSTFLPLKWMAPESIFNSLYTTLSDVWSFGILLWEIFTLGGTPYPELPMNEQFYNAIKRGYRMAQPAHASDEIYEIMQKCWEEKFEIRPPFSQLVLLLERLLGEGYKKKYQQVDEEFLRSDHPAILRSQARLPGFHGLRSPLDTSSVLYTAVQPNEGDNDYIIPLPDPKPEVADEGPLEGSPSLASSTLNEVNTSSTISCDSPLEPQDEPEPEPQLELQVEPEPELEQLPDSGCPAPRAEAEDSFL

Q: Which results are given for `Cc1ccc(C(=O)N2CCC(Oc3cc(NC(=O)c4ccc(CN5CCN(C)CC5)c(C(F)(F)F)c4)ccc3C)CC2)cn1`?
A: GI50 [1]: 14 nM; pIC50 [2]: 7.12; Activity (GIST882): Active; Cmax [3]: 223 ng/mL; Activity [4]: Active; half-life [5]: 2.83 h; pIC50 [6]: 6.64; Activity [7]: 2.2 g; inhibition [8]: Active; Activity [9]: Active; Activity [10]: 6.51 g; AUC(0-t) [11]: 510 ng·h/mL; GI50 (BaF3): 670 nM
